Laboratory results as given in ChEMBL document CHEMBL4433220, “Identification of the 2-Benzoxazol-2-yl-phenol Scaffold as New Hit for JMJD3 Inhibition” (ACS Med Chem Lett, 2019).
Activity calls are given as the source filed them. The calls are words filed in the database; no cut-off is given here.

Key:
[1] = biological target: T1, Lysine-specific demethylase 6B (Homo sapiens, UniProt O15054); assay: Inhibition of recombinant human JMJD3 expressed in baculovirus infected Sf9 cells at 25 uM using biotinylated histone H3 peptide as substrate incubated for 15 mins followed by substrate addition and measured after 60 mins by AlphaScreen assay relative to control
In short: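 JMJD3 demethylase activity measured by AlphaScreen with compound at 25 μM; means ± SEM, n = 3.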

[2] = test system: A-375; assay: Antiproliferative activity against human A375 cells incubated for 24 hrs by propidium iodide staining based flow cytometric analysis; details: A-375, 24 h
[3] = test system: A-375; assay: Cell cycle arrest in human A375 cells assessed as accumulation at G2/M phase at 20 uM incubated for 24 hrs by propidium iodide staining-based flow cytometry (reference value: 10.81%); assay type: functional
In short: (§1)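 A375 melanoma cells exposed to compound at 1, 5, 10, 20, 40, 80 or 100 μM for 24 h. Cells were collected, fixed in iced 70% ethanol for 2 h and stained with propidium iodide. Cell-cycle distribution was read by flow cytometry, n = 3. […]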

[4] = biological target: T1, Lysine-specific demethylase 6B; assay: Inhibition of JMJD3 in human A375 cells assessed as reduction in decrease of the H3K27me2 level at 100 uM incubated for 24 hrs by Western blot analysis; assay type: cell-based
In short: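 A375 melanoma cells treated with 100 μM compound for 4 and 24 h, then lysed and run on SDS-PAGE. Western blot on nitrocellulose was probed with anti-H3K27me2 antibody.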

[5] = test system: A-375; assay: Cell cycle arrest in human A375 cells assessed as accumulation at G2/M phase at 80 uM incubated for 24 hrs by propidium iodide staining-based flow cytometry (reference value: 10.81%); assay type: functional; in short: as §1
[6] = test system: A-375; assay: Cell cycle arrest in human A375 cells assessed as accumulation at S phase at 40 uM incubated for 24 hrs by propidium iodide staining-based flow cytometry (reference value: 29.56%); assay type: functional; in short: as §1
[7] = test system: A-375; assay: Cell cycle arrest in human A375 cells assessed as accumulation at G1 phase at 40 uM incubated for 24 hrs by propidium iodide staining-based flow cytometry (reference value: 59.63%); assay type: functional; in short: as §1
[8] = Apparent permeability of the compound in pH 7.4 phosphate buffer solution at 0.5 mM incubated for 24 hrs under gentle shaking condition by HPLC-UV detector based PAMPA assay; assay type: ADME
In short: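 Parallel artificial membrane permeability assay (PAMPA); apparent permeability (Papp) reported in cm/s.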

[9] = test system: A-375; assay: Cell cycle arrest in human A375 cells assessed as accumulation at G1 phase at 80 uM incubated for 24 hrs by propidium iodide staining-based flow cytometry (reference value: 59.63%); assay type: functional; in short: as §1
[10] = test system: A-375; assay: Cell cycle arrest in human A375 cells assessed as accumulation at G2/M phase at 100 uM incubated for 24 hrs by propidium iodide staining-based flow cytometry (reference value: 10.81%); assay type: functional; in short: as §1
[11] = test system: A-375; assay: Cell cycle arrest in human A375 cells assessed as accumulation at S phase at 80 uM incubated for 24 hrs by propidium iodide staining-based flow cytometry (reference value: 29.56%); assay type: functional; in short: as §1
[12] = test system: A-375; assay: Cell cycle arrest in human A375 cells assessed as accumulation at S phase at 100 uM incubated for 24 hrs by propidium iodide staining-based flow cytometry (reference value: 29.56%); assay type: functional; in short: as §1
[13] = test system: A-375; assay: Cell cycle arrest in human A375 cells assessed as accumulation at G1 phase at 20 uM incubated for 24 hrs by propidium iodide staining-based flow cytometry (reference value: 59.63%); assay type: functional; in short: as §1
[14] = test system: A-375; assay: Cell cycle arrest in human A375 cells assessed as accumulation at G2/M phase at 40 uM incubated for 24 hrs by propidium iodide staining-based flow cytometry (reference value: 10.81%); assay type: functional; in short: as §1
[15] = test system: A-375; assay: Cell cycle arrest in human A375 cells assessed as accumulation at G1 phase at 100 uM incubated for 24 hrs by propidium iodide staining-based flow cytometry (reference value: 59.63%); assay type: functional; in short: as §1
[16] = test system: A-375; assay: Cell cycle arrest in human A375 cells assessed as accumulation at S phase at 20 uM incubated for 24 hrs by propidium iodide staining-based flow cytometry (reference value: 29.56%); assay type: functional; in short: as §1
[17] = biological target: T1, Lysine-specific demethylase 6B; assay: Inhibition of recombinant human JMJD3 expressed in baculovirus infected Sf9 cells using biotinylated histone H3 peptide as substrate incubated for 15 mins followed by substrate addition and measured after 60 mins by AlphaScreen assay
[18] = biological target: Lysine-specific demethylase 6A (Homo sapiens, UniProt O15550); assay: Inhibition of UTX (unknown origin) using histone H3 peptide as substrate incubated for 30 mins followed by substrate addition by AlphaScreen assay
Lysine-specific demethylase 6A, sequence (O15550 whole entry): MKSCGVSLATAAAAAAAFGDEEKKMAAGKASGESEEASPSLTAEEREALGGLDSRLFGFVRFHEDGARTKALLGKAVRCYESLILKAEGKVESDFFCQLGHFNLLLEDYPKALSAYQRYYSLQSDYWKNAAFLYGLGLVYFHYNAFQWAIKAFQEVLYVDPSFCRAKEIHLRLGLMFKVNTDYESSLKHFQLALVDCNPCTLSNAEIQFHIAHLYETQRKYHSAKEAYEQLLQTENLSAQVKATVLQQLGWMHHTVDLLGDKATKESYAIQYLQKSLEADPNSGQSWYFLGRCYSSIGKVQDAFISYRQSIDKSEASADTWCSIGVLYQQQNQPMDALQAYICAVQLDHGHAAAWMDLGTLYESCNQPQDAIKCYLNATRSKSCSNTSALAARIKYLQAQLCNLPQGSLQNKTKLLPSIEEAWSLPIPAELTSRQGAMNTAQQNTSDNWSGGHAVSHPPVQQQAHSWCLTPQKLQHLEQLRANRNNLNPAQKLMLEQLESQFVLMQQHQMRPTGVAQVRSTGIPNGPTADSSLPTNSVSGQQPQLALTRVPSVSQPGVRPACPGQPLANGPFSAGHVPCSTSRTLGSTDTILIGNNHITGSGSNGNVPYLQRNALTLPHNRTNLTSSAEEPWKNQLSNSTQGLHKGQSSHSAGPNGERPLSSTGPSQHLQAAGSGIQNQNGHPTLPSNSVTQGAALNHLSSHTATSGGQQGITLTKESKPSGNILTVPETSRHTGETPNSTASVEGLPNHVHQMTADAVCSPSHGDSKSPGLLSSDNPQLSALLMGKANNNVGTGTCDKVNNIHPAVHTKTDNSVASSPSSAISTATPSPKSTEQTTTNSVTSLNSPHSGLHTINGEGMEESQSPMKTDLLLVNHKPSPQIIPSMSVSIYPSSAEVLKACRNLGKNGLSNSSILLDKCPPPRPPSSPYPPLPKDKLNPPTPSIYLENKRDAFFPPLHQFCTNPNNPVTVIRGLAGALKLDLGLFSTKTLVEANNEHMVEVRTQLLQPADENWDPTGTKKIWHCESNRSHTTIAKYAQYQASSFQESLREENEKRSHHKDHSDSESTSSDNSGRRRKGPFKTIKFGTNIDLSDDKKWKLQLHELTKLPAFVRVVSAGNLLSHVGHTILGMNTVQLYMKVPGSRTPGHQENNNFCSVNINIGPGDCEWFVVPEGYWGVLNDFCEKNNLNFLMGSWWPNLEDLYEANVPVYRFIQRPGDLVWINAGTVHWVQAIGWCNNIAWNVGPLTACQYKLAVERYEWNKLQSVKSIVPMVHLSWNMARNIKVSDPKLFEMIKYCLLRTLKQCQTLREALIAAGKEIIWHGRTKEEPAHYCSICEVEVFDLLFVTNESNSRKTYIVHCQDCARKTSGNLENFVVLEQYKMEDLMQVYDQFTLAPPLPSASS

T1 sequence (O15054 whole entry): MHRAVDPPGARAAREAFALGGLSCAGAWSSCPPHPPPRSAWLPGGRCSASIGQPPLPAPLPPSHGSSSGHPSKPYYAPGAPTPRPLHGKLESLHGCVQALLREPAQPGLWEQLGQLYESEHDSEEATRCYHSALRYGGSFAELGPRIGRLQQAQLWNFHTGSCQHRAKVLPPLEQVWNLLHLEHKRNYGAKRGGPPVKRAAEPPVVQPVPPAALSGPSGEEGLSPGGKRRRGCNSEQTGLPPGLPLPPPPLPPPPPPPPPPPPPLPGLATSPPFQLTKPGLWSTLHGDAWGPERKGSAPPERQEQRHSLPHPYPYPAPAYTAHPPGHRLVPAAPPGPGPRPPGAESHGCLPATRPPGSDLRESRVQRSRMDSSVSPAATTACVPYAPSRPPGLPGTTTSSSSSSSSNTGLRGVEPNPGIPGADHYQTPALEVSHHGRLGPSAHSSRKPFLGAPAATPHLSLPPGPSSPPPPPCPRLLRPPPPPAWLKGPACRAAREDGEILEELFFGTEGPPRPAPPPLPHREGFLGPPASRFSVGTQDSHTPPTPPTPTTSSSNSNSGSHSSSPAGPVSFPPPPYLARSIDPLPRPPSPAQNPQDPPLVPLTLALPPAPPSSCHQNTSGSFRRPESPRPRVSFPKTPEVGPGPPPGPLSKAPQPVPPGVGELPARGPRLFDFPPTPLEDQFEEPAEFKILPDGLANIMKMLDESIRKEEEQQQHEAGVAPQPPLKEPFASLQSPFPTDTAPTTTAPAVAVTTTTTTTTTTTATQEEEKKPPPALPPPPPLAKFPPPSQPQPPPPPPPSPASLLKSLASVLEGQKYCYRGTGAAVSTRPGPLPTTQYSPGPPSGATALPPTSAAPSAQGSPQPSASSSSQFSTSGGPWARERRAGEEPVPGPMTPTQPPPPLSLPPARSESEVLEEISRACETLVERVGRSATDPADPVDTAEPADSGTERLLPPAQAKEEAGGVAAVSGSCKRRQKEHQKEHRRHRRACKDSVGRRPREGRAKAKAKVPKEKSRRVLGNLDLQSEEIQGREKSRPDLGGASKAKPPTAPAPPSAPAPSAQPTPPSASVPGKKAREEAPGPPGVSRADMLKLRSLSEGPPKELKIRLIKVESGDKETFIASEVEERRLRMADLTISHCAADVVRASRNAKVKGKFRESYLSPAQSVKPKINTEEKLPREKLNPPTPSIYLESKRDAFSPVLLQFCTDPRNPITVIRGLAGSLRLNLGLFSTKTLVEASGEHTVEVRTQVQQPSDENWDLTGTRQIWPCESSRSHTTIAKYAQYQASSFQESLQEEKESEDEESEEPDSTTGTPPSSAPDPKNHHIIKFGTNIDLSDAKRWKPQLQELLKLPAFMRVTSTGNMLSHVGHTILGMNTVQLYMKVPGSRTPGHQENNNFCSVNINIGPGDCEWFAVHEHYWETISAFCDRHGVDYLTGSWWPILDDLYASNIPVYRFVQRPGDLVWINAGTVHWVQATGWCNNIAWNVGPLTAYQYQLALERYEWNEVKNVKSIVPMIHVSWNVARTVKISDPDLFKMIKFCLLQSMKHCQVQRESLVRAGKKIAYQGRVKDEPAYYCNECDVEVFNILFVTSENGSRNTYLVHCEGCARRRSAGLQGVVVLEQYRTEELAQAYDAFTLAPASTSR

Oc1ccc(O)c(-c2nc3ccccc3o2)c1
inhibition [1]: 90% | IC50 [2]: 24.7 µM | Activity [3]: 1.12% | inhibition [4]: Active | Activity [5]: 10.96% | Activity [6]: 61.05% | Activity [7]: 24.14% | Papp at 24 h, 500 µM [8]: 0.912 ×10⁻⁶ cm/s | Activity [9]: 21.92% | Activity [10]: 10% | Activity [11]: 67.12% | Activity [12]: 73.38% | Activity [13]: 51.31% | Activity [14]: 14.81% | Activity [15]: 16.62% | Activity [16]: 47.57% | IC50 [17]: 1.2 µM | IC50 [18]: 25.7 µM

Oc1ccccc1-c1nc2ccccc2s1
inhibition [1]: inactive

O=C(O)c1ccc(O)c(-c2nc3ccccc3o2)c1
inhibition [1]: 27%

Oc1c(F)cc(F)cc1-c1nc2ccccc2o1
inhibition [1]: 20%

COc1cc2c(cc1-c1nc3ccccc3o1)OCO2
inhibition [1]: inactive

Oc1ccccc1-c1nc2ccccc2o1
inhibition [1]: 40%
